{"source": "paper PMC5615838", "about": "(Toxicology Reports, 2016)", "key": {"[1]": {"target": "T1, CYP1A2 (Homo sapiens, UniProt P05177)", "T1 sequence (P05177 1-516)": "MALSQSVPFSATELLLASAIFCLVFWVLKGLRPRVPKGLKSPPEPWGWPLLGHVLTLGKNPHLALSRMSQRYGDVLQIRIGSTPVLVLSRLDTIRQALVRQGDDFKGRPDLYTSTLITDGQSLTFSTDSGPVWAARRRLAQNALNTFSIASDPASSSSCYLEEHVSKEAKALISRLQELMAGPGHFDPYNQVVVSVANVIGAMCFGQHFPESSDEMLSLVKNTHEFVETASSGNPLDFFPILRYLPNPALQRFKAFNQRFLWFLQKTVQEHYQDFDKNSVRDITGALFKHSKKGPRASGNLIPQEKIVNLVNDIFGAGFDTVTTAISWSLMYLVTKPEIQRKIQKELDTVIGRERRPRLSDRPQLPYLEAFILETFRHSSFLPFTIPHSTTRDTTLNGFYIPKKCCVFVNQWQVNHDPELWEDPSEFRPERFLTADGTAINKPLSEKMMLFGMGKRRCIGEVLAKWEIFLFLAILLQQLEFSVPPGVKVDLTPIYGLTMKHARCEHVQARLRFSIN", "assay": "CYP inhibition, LC–MS/MS assay in human liver microsomes", "type": "in vitro ADME", "conditions": "pooled human liver microsomes, probe phenacetin", "summary_of_the_method": "(§1)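 Follow-up CYP panel in pooled human liver microsomes with CYP-specific probe substrates; CYP-specific metabolites quantified by LC-MS/MS. Test compound at 10 μM. Percent inhibition reported.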"}, "[2]": {"assay": "in vitro metabolism in rat liver microsomes", "type": "in vitro ADME", "conditions": "50 μM, 120 min"}, "[3]": {"tested_on": "human peripheral blood lymphocytes", "assay": "in vitro chromosome aberration test", "conditions": "200–1300 μg/mL, 3 or 21 hr exposure, ±S9"}, "[4]": {"target": "CYP2C19 (Homo sapiens, UniProt P33261)", "sequence (P33261 whole entry)": "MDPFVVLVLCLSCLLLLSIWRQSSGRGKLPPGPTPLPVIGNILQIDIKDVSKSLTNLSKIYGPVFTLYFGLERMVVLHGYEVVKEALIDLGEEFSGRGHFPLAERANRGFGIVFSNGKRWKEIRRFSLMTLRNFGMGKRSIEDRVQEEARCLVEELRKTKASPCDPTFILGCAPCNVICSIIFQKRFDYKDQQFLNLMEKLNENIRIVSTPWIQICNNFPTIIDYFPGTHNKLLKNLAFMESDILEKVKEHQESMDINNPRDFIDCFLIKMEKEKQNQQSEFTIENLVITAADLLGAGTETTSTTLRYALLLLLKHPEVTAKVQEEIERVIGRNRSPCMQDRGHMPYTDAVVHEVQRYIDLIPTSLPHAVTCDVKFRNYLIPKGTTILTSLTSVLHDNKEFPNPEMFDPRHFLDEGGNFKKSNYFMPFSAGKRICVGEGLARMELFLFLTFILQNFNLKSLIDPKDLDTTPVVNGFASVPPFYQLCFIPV", "assay": "CYP inhibition, LC–MS/MS assay in human liver microsomes", "type": "in vitro ADME", "conditions": "pooled human liver microsomes, probe S-mephenytoin", "summary_of_the_method": "as §1"}, "[5]": {"tested_on": "S. typhimurium strains TA98, TA100, TA1535, TA1537 and E. coli strain WP2 uvrA", "assay": "bacterial reverse mutation test", "type": "cell-based, Salmonella typhimurium, Escherichia coli", "conditions": "50–5000 μg/plate, plate incorporation and pre-incubation, ±S9"}, "[6]": {"target": "human bitter receptor hTAS2R8", "conditions": "antagonist; cited from earlier work"}, "[7]": {"target": "CYP2C9 (Homo sapiens, UniProt P11712)", "sequence (P11712 whole entry)": "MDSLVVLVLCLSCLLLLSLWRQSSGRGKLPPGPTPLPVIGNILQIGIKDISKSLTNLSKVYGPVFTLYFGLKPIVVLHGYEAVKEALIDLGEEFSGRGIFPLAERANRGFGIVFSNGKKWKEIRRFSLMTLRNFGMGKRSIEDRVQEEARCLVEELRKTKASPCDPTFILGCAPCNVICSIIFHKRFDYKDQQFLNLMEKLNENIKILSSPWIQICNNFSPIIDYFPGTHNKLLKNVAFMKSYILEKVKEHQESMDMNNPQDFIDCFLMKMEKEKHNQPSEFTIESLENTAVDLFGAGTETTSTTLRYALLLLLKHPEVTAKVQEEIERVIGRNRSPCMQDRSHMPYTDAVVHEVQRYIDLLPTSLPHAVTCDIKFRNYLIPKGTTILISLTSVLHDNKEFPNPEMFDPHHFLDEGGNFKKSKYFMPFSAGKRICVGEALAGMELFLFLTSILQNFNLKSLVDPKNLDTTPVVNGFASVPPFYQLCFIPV", "assay": "CYP inhibition, LC–MS/MS assay in human liver microsomes", "type": "in vitro ADME", "conditions": "pooled human liver microsomes, probe tolbutamide", "summary_of_the_method": "as §1"}, "[8]": {"assay": "28-day dose-range finding toxicity study, diet", "type": "in vivo, rat", "conditions": "28 days", "summary_of_the_method": "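Crl:CD(SD) rats, 5/sex/group, fed test compound in the diet at 10, 30 or 100 mg/kg bw/day for 28 days, with a vehicle-diet control group of 5/sex. Assessed survival, clinical signs, body weight, food consumption, hematology, clinical chemistry, organ weights and gross pathology. Livers examined microscopically in the 0 and 100 mg/kg bw/day groups.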"}, "[9]": {"assay": "90-day subchronic toxicity study, diet", "type": "in vivo, rat", "summary_of_the_method": "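Sprague-Dawley Crl:CD(SD) rats, 20/sex/group, received test compound continuously in the diet at 0, 10, 30 or 100 mg/kg bw/day for 90 consecutive days. Body-weight gain and food consumption were monitored. Clinical signs were recorded throughout treatment.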"}, "[10]": {"assay": "pharmacokinetics and oral bioavailability of S6821", "type": "in vivo, rat"}, "[11]": {"tested_on": "GPCRs, ion channels, nuclear receptors, transporters", "assay": "lead profiling receptor screen", "type": "binding", "conditions": "10 μM"}, "[12]": {"assay": "in vitro metabolism in human liver microsomes", "type": "in vitro ADME", "conditions": "50 μM, 120 min"}, "[13]": {"tested_on": "bone marrow PCEs", "assay": "in vivo micronucleus assay", "design": "species or system mouse", "conditions": "500, 1000, 2000 mg/kg bw/day (oral), 2 days, male CD-1 mice"}, "[14]": {"conditions": "male, Sprague-Dawley, rat, plasma, iv, 1 mg/kg"}, "[15]": {"conditions": "male, Sprague-Dawley, rat, plasma, po, 10 mg/kg"}, "[16]": {"conditions": "male, Sprague-Dawley, rat, plasma, po, 30 mg/kg"}, "[17]": {"conditions": "male, Sprague-Dawley, rat, plasma, po, 100 mg/kg"}}, "note": "pIC50: −log10 of the molar value.", "data": [{"smiles": "Cc1noc(C)c1Cn1cc(N2C(=O)CN(Cc3cccc(O)c3)C2=O)cn1", "note": "[S6821, 3-(1-((3,5-dimethylisoxazol-4-yl)methyl)-1H-pyrazol-4-yl)-1-(3-hydroxybenzyl)imidazolidine-2,4-dione]", "values": [{"measurement": "inhibition at 10 µM", "setting": "[1]", "result": 18, "unit": "%"}, {"measurement": "parent S6821 remaining, peak area % of time 0", "setting": "[2]", "result": 56, "unit": "%"}, {"measurement": "Chromosome aberration (in vitro), Result", "setting": "[3]", "result": "Negative"}, {"measurement": "inhibition at 10 µM", "setting": "[4]", "result": 8, "unit": "%"}, {"measurement": "Reverse mutation (in vitro), Result", "setting": "[5]", "result": "Negative"}, {"measurement": "pIC50", "setting": "[6]", "result": 7.46}, {"measurement": "inhibition at 10 µM", "setting": "[7]", "result": -3, "unit": "%"}, {"measurement": "MTD", "setting": "[8]; 10, 30, 100 mg/kg bw/day food ad-mix, male & female", "result": "> 100", "unit": "mg/kg bw/day"}, {"measurement": "Findings", "setting": "[8]; up to 100 mg/kg bw/day", "result": "No test-article related findings"}, {"measurement": "NOAEL", "setting": "[9]; 10, 30, 100 mg/kg bw/day food ad-mix, 90 days, both sexes", "result": 100, "unit": "mg/kg bw/day"}, {"measurement": "NOEL", "setting": "[9]; 90 days, females", "result": 100, "unit": "mg/kg bw/day"}, {"measurement": "NOEL", "setting": "[9]; 90 days, males", "result": 30, "unit": "mg/kg bw/day"}, {"measurement": "Motor activity scores", "setting": "[9]; males, 100 mg/kg bw/day, week 12, second half of 1-hour recording", "result": "slightly higher than those of controls"}, {"measurement": "Findings", "setting": "[9]; up to 100 mg/kg bw/day, 90 days", "result": "No test-article related findings"}, {"measurement": "AUC0-last/dose", "setting": "[10]; iv 1.0 mg/kg bw S6821", "result": 161, "unit": "ng·h/mL/mg/kg"}, {"measurement": "Vss, times the total body water volume in the rat", "setting": "[10]; iv, body water 668 mL/kg", "result": 0.84, "unit": "times"}, {"measurement": "CL as % of hepatic blood flow in the rat", "setting": "[10]; iv, hepatic blood flow 55.2 mL/min/kg", "result": 190, "unit": "%"}, {"measurement": "AUC(0-t)", "setting": "[10]; [14]", "result": 161, "unit": "ng·h/mL"}, {"measurement": "Cmax", "setting": "[10]; [14]", "result": 619, "unit": "ng/mL"}, {"measurement": "Tmax", "setting": "[10]; [14]", "result": 4.8, "unit": "min"}, {"measurement": "Vd", "setting": "[10]; [14]", "result": 0.563, "unit": "L/kg"}, {"measurement": "clearance", "setting": "[10]; [14]", "result": 105, "unit": "mL/min/kg"}, {"measurement": "half-life", "setting": "[10]; [14]", "result": 6, "unit": "min"}, {"measurement": "AUC(0-t)", "setting": "[10]; [15]", "result": 28, "unit": "ng·h/mL"}, {"measurement": "Cmax", "setting": "[10]; [15]", "result": 12.3, "unit": "ng/mL"}, {"measurement": "Tmax", "setting": "[10]; [15]", "result": 30, "unit": "min"}, {"measurement": "bioavailability", "setting": "[10]; [15]", "result": 1.74, "unit": "%"}, {"measurement": "half-life", "setting": "[10]; [15]", "result": 120, "unit": "min"}, {"measurement": "AUC(0-t)", "setting": "[10]; [16]", "result": 201, "unit": "ng·h/mL"}, {"measurement": "Cmax", "setting": "[10]; [16]", "result": 38.5, "unit": "ng/mL"}, {"measurement": "Tmax", "setting": "[10]; [16]", "result": 30, "unit": "min"}, {"measurement": "bioavailability", "setting": "[10]; [16]", "result": 4.16, "unit": "%"}, {"measurement": "half-life", "setting": "[10]; [16]", "result": 426, "unit": "min"}, {"measurement": "AUC(0-t)", "setting": "[10]; [17]", "result": 410, "unit": "ng·h/mL"}, {"measurement": "Cmax", "setting": "[10]; [17]", "result": 68.1, "unit": "ng/mL"}, {"measurement": "Tmax", "setting": "[10]; [17]", "result": 30, "unit": "min"}, {"measurement": "bioavailability", "setting": "[10]; [17]", "result": 2.55, "unit": "%"}, {"measurement": "half-life", "setting": "[10]; [17]", "result": 258, "unit": "min"}, {"measurement": "AUC0-last/dose", "setting": "[10]; oral gavage 10 mg/kg bw S6821", "result": 2.80, "unit": "ng·h/mL/mg/kg"}, {"measurement": "AUC0-last/dose", "setting": "[10]; oral gavage 30 mg/kg bw S6821", "result": 6.70, "unit": "ng·h/mL/mg/kg"}, {"measurement": "AUC0-last/dose", "setting": "[10]; oral gavage 100 mg/kg bw S6821", "result": 4.10, "unit": "ng·h/mL/mg/kg"}, {"measurement": "significant responses (≥50% inhibition or stimulation)", "setting": "[11]", "result": "No significant responses"}, {"measurement": "parent S6821 remaining, peak area % of time 0", "setting": "[12]", "result": 75, "unit": "%"}, {"measurement": "Micronucleus formation (in vivo), Result", "setting": "[13]", "result": "Negative"}]}]}
